Measurements of several laboratories.
Lines come from different studies, so protocols differ.
Target: Calcium/calmodulin-dependent protein kinase type 1 (CAMK1, Homo sapiens, UniProt Q14012)

assay	conditions	remaining binding [%]	Structure (SMILES)
binding, competition with immobilised ligand	1 µM	75	O=C(NCCCN1CCOCC1)c1ccc(Nc2nccc(-c3cc4ccccc4s3)n2)cc1
binding, competition with immobilised ligand	1 µM	100	COc1cnc(Nc2cccc(S(N)(=O)=O)c2)nc1N1CCN(c2ccccc2)C(=O)C1
binding, competition with immobilised ligand	1 µM	74	O=C(Nc1c[nH]nc1C(=O)NC1CCNCC1)c1cc(F)cc(F)c1
cell-free assay, competition with immobilised ligand	1 µM	100	CN([C@@H]1CCc2c(CC(=O)O)c3ccccc3n2C1)S(=O)(=O)c1ccc(F)cc1
binding	1 µM	98	CC1CCCN1c1nccc(-c2cnn3ncccc23)n1 (centres unmarked)
binding, competition with immobilised ligand	1 µM	58	O=C(c1ccc(Nc2ncc(Cl)c(-c3cc4ccccc4s3)n2)cc1)N1CCC(N2CCCC2)CC1
cell-free assay, competition with immobilised ligand	1 µM	77	O=C(NC[C@@H]1[C@H]2CN(C(=O)OCc3cc(C(F)(F)F)cc(C(F)(F)F)c3)C[C@@H]12)c1ccc2[nH]nnc2c1
binding	1 µM	76	CN(CCCC(F)(F)F)c1nccc(-c2cnn3ncccc23)n1
binding, competition with immobilised ligand	1 µM	86	C=CC(=O)N1CCC(C(=O)NCC(=O)N2CCN(c3nc(-c4cnc(N)nc4C(F)F)nc(N4CCOCC4)n3)CC2)CC1
binding, competition with immobilised ligand	1 µM	99	CNC(=O)[C@@H]1CC[C@@H](n2c(-c3ccc4cnccc4c3)nc3ccc(C(=O)NCc4cccc(C(N)=O)c4)cc32)C1
binding, competition with immobilised ligand	1 µM	30	Cc1cnc(Nc2ccc(C(=O)N3CCC(N4CCCC4)CC3)cc2)nc1-c1cc2ccccc2s1
binding	1 µM	86	CN(C)c1ncc(F)c(-c2cnn3ncccc23)n1
cell-free assay, competition with immobilised ligand	1 µM	100	COc1ccc2c(c1)O[C@H](c1ccc(OC)c(OC)c1)C[C@@H]2NC(=O)C1(c2ccc3c(c2)OC(F)(F)O3)CC1
binding	1 µM	80	c1cnn2ncc(-c3ccnc(N4CCC45COC5)n3)c2c1
cell-free assay, competition with immobilised ligand	1 µM	98	CC1=C(C#N)C(c2ccc3c(c2)c(NC(=O)c2ccccc2C)nn3C)C(C#N)=C(C)N1
binding	1 µM	88	N[C@H]1CCN(c2nccc(-c3cnn4ncccc34)n2)C1
cell-free assay, competition with immobilised ligand	1 µM	93	CN(C)CC#Cc1ccc(OCCCc2sc(N3CCc4cccc(C(=O)Nc5nc6ccccc6s5)c4C3)nc2C(=O)O)c(F)c1
binding	1 µM	82	CN(c1nccc(-c2cnn3ncccc23)n1)C1CC1
cell-free assay, competition with immobilised ligand	1 µM	100	CC(=O)N1CCC(c2ccc(C(=O)NC(=N)N)cc2C(F)(F)F)CC1
cell-free assay, competition with immobilised ligand	5 µM	100	COc1ncc2cc3ccccc3nc2c1C#N
